According to ChEMBL document CHEMBL1140938, “Structural requirements for a lipoamino acid in modulating the anticonvulsant activities of systemically active galanin analogues” (J Med Chem, 2009):

What was measured:
Galanin receptor type 1 = target: T1, Galanin receptor type 1 (Homo sapiens, UniProt P47211); assay: Displacement of europium labeled galanin from human recombinant GalR1 receptor by time-resolved fluorescence binding assay
T1 sequence (P47211 whole entry): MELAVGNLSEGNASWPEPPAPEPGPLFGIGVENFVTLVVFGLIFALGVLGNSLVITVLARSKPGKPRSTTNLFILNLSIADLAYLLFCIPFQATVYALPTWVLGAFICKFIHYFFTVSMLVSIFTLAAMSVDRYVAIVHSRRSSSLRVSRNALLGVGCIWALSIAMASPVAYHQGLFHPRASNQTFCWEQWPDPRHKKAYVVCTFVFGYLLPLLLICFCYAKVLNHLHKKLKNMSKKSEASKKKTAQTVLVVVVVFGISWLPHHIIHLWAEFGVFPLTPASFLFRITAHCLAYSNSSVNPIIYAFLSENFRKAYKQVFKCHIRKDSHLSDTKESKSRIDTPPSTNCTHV
Outline: (§1)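 Competition binding on membranes from recombinant human GalR1 or GalR2 versus 2 nM europium-labeled galanin; 90 min incubation at room temperature, four washes (50 mM Tris-HCl pH 7.5, 5 mM MgCl2), enhancement solution 30 min at room temperature, time-resolved fluorescence read.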

Galanin receptor type 2 = target: T2, Galanin receptor type 2 (Homo sapiens, UniProt O43603); assay: Displacement of europium labeled galanin from human recombinant GalR2 receptor by time-resolved fluorescence binding assay
T2 sequence (O43603 whole entry): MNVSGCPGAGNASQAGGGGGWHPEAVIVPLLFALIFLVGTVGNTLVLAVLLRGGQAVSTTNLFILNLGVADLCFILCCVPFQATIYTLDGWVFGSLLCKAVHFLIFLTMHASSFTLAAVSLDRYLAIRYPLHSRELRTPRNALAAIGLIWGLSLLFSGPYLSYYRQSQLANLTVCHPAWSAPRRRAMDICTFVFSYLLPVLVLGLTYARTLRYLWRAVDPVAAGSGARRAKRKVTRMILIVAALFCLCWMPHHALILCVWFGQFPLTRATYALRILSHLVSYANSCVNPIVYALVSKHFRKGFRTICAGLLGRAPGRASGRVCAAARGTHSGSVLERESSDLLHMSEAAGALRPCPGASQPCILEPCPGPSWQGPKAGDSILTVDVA
Outline: as §1, with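 “read. Ki from nonlinear sigmoidal variable-slope fit, one-site reversible model, tracer Kd held at 4.3 nM.” for “read.”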

[1] = Lipophilicity, log D by HPLC method; format: physicochemical
Outline: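 HPLC retention times were measured on a linear gradient of 20% to 100% buffer B (0.1% TFA in 90% aqueous acetonitrile; A was 0.1% TFA in water) over 40 min. Five analogs were calibrated by shake flask: 400 µg peptide in 1 mL PBS shaken with an equal volume of water-saturated octanol for 24 h, aqueous phase quantified by HPLC. LogD was calculated from the linear correlation with retention time.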

Row | SMILES | Ki (Galanin receptor type 1) | Ki (Galanin receptor type 2) | logD [1]
1 | CCCCCCCCCCCCCCCCCC(=O)NCCCC[C@H](NC(=O)[C@H](CCCCN)NC(=O)[C@H](CCCCN)NC(=O)[C@@H]1CCCN1C(=O)CNC(=O)[C@H](CC(C)C)NC(=O)[C@H](CC(C)C)NC(=O)[C@H](Cc1ccc(O)cc1)NC(=O)CNC(=O)[C@H](C)NC(=O)[C@H](CO)NC(=O)[C@H](CC(N)=O)NC(=O)[C@H](CC(C)C)NC(=O)[C@@H](NC(=O)[C@H](Cc1c[nH]c2ccccc12)NC(=O)CNC)[C@@H](C)O)C(=O)N[C@@H](CCCCN)C(N)=O | 4 nM | 15 nM | –
2 | CCCCCCCCCCCCCCCCCC(=O)NCCCC[C@H](NC(=O)[C@H](CCCCN)NC(=O)[C@H](CCCCN)NC(=O)[C@@H]1CCCN1C(=O)CNC(=O)[C@H](CC(C)C)NC(=O)[C@H](CC(C)C)NC(=O)[C@H](Cc1ccc(O)cc1)NC(=O)CNC(=O)[C@H](C)NC(=O)[C@H](CO)NC(=O)[C@H](CC(N)=O)NC(=O)[C@H](CC(C)C)NC(=O)[C@@H](NC(=O)[C@H](Cc1c[nH]c2ccccc12)OC(=O)CNC)[C@@H](C)O)C(=O)N[C@@H](CCCCN)C(N)=O | – | – | 1.35
3 | CCCCCCCCCC(=O)NCCCC[C@H](NC(=O)[C@H](CCCCN)NC(=O)[C@H](CCCCN)NC(=O)[C@@H]1CCCN1C(=O)CNC(=O)[C@H](CC(C)C)NC(=O)[C@H](CC(C)C)NC(=O)[C@H](Cc1ccc(O)cc1)NC(=O)CNC(=O)[C@H](C)NC(=O)[C@H](CO)NC(=O)[C@H](CC(N)=O)NC(=O)[C@H](CC(C)C)NC(=O)[C@@H](NC(=O)[C@H](Cc1c[nH]c2ccccc12)NC(=O)CNC)[C@@H](C)O)C(=O)N[C@@H](CCCCN)C(N)=O | 1.3 nM | 14.4 nM | –
4 | CCCCCCCC(=O)NCCCC[C@H](NC(=O)[C@H](CCCCN)NC(=O)[C@H](CCCCN)NC(=O)[C@@H]1CCCN1C(=O)CNC(=O)[C@H](CC(C)C)NC(=O)[C@H](CC(C)C)NC(=O)[C@H](Cc1ccc(O)cc1)NC(=O)CNC(=O)[C@H](C)NC(=O)[C@H](CO)NC(=O)[C@H](CC(N)=O)NC(=O)[C@H](CC(C)C)NC(=O)[C@@H](NC(=O)[C@H](Cc1c[nH]c2ccccc12)NC(=O)CNC)[C@@H](C)O)C(=O)N[C@@H](CCCCN)C(N)=O | 0.7 nM | 14.9 nM | –
5 | CCCCCCCC(=O)NCCCC[C@H](NC(=O)[C@H](CCCCN)NC(=O)[C@H](CCCCN)NC(=O)[C@@H]1CCCN1C(=O)CNC(=O)[C@H](CC(C)C)NC(=O)[C@H](CC(C)C)NC(=O)[C@H](Cc1ccc(O)cc1)NC(=O)CNC(=O)[C@H](C)NC(=O)[C@H](CO)NC(=O)[C@H](CC(N)=O)NC(=O)[C@H](CC(C)C)NC(=O)[C@@H](NC(=O)[C@H](Cc1c[nH]c2ccccc12)OC(=O)CNC)[C@@H](C)O)C(=O)N[C@@H](CCCCN)C(N)=O | – | – | 0.78
6 | CNCC(=O)N[C@@H](Cc1c[nH]c2ccccc12)C(=O)N[C@H](C(=O)N[C@@H](CC(C)C)C(=O)N[C@@H](CC(N)=O)C(=O)N[C@@H](CO)C(=O)N[C@@H](C)C(=O)NCC(=O)N[C@@H](Cc1ccc(O)cc1)C(=O)N[C@@H](CC(C)C)C(=O)N[C@@H](CC(C)C)C(=O)NCC(=O)N1CCC[C@H]1C(=O)N[C@@H](CCCCN)C(=O)N[C@@H](CCCCN)C(=O)N[C@@H](CCCCNC(=O)COCCOCCOCCOCCOC)C(=O)N[C@@H](CCCCN)C(N)=O)[C@@H](C)O | 0.5 nM | 20.5 nM | –
7 | CCCCCCCCCCCC(=O)NCCCC[C@H](NC(=O)[C@H](CCCCN)NC(=O)[C@H](CCCCN)NC(=O)[C@@H]1CCCN1C(=O)CNC(=O)[C@H](CC(C)C)NC(=O)[C@H](CC(C)C)NC(=O)[C@H](Cc1ccc(O)cc1)NC(=O)CNC(=O)[C@H](C)NC(=O)[C@H](CO)NC(=O)[C@H](CC(N)=O)NC(=O)[C@H](CC(C)C)NC(=O)[C@@H](NC(=O)[C@H](Cc1c[nH]c2ccccc12)NC(=O)CNC)[C@@H](C)O)C(=O)N[C@@H](CCCCN)C(N)=O | 1.4 nM | 16.1 nM | –
8 | CCCCCCCCCCCCCC(=O)NCCCC[C@H](NC(=O)[C@H](CCCCN)NC(=O)[C@H](CCCCN)NC(=O)[C@@H]1CCCN1C(=O)CNC(=O)[C@H](CC(C)C)NC(=O)[C@H](CC(C)C)NC(=O)[C@H](Cc1ccc(O)cc1)NC(=O)CNC(=O)[C@H](C)NC(=O)[C@H](CO)NC(=O)[C@H](CC(N)=O)NC(=O)[C@H](CC(C)C)NC(=O)[C@@H](NC(=O)[C@H](Cc1c[nH]c2ccccc12)NC(=O)CNC)[C@@H](C)O)C(=O)N[C@@H](CCCCN)C(N)=O | 2.6 nM | 18.2 nM | –
